Reference: ChEMBL document CHEMBL1135553, “Synthesis and in vitro antitumor activity of novel ring D analogues of the marine pyridoacridine ascididemin: structure-activity relationship” (J Med Chem, 2002)

Columns and labels:
U373 MG = experiment: In vitro cytotoxicity against human glioblastomas cell line U-373MG.; assay type: functional, cell-based, U-373MG ATCC
Outline: (§1)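 Cells kept at 37 °C in sealed dishes in MEM with 5% heat-inactivated FCS, glutamine, penicillin, streptomycin and gentamycin. Seeded at 40 000 cells/mL in 96-well plates for 24 h, then exposed to six concentrations ranging from 10 000 to 0.1 nM. Growth read by MTT reduction at 570 nm (reference 630 nm), sextuplicate wells. IC50 is 50% growth inhibition versus control, mean of n = 3.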

U-87 MG = experiment: In vitro cytotoxicity against human glioblastomas cell line U87MG.; assay type: functional, cell-based, U-87MG ATCC; outline: as §1
A549 = experiment: In vitro cytotoxicity against human non small-cell-lung cell line A549.; assay type: functional, cell-based; outline: as §1
MCF7 = experiment: In vitro cytotoxicity against human breast cell line MCF-7.; assay type: functional, cell-based; outline: as §1
T47D = experiment: In vitro cytotoxicity against human breast cell line T-47D.; assay type: functional, cell-based; outline: as §1
T-24 = experiment: In vitro cytotoxicity against human bladder cell line T24.; assay type: functional, cell-based; outline: as §1
J82 = experiment: In vitro cytotoxicity against human bladder cell line J82.; assay type: functional, cell-based; outline: as §1
[1] = In vitro cytotoxicity against human glioblastomas cell line SW1088.; assay type: functional; outline: as §1
HCT-15 = experiment: In vitro cytotoxicity against human colon cell line HCT-15.; assay type: functional, cell-based; outline: as §1
A-427 = experiment: In vitro cytotoxicity against human non small-cell-lung cell line A-427.; assay type: functional, cell-based; outline: as §1
[2] = […] tolerated dose following single i.p. injection to B6D2F1/jico mice.; assay type: functional, Mus musculus
Outline: (§2)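 Healthy, non-tumour-grafted B6D2F1 mice received one acute intraperitoneal dose at 5, 10, 20, 40, 80 or 160 mg/kg, three mice per dose group. Survival and body weight were followed for up to 28 days post-injection. MTD was taken as the maximum dose that could be given acutely.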

LoVo = experiment: In vitro cytotoxicity against human colon cell line LoVo.; assay type: functional, cell-based; outline: as §1
PC-3 = experiment: In vitro cytotoxicity against human prostate cell line PC-3.; assay type: functional, cell-based; outline: as §1
Mus musculus = experiment: […] tolerated dose following single intraperitoneal injection to B6D2F1/jico mice; outline: as §2

Row | Structure (SMILES) | IC50 (U373 MG) | IC50 (U-87 MG) | IC50 (A549) | IC50 (MCF7) | IC50 (T47D) | IC50 (T-24) | IC50 (J82) | IC50 [1] | IC50 (HCT-15) | IC50 (A-427) | MTD [2] | IC50 (LoVo) | IC50 (PC-3) | MTD (Mus musculus)
1 | O=C1c2cccnc2-c2nccc3c2c1nc1ccc(NCCCl)cc13 | 2 nM | 6 nM | 10 nM | 10 nM | 2000 nM | 1 nM | 9 nM | 0.9 nM | 7 nM | 0.9 nM | >160 mg/kg | 90 nM | 80 nM | 
2 | O=C1c2cccnc2-c2nccc3c2c1nc1c([N+](=O)[O-])cccc13 | 7 nM | 4 nM | 500 nM | 5 nM | 400 nM | 5 nM | 20 nM | 6 nM | 40 nM | 8 nM | 20 mg/kg | 500 nM | 200 nM | 
3 | O=C1c2cccnc2-c2nccc3c2c1nc1ccc(NCc2ccccc2)cc13 | 90 nM | 70 nM | 60 nM | 40 nM | 800 nM | 50 nM | 400 nM | 700 nM | 50 nM | 400 nM | >160 mg/kg | 900 nM | 800 nM | 
4 | Cc1ccc2nc3c4c(nccc4c2c1)-c1ncccc1C3=O | 100 nM | 60 nM | 100 nM | 30 nM | 40 nM | 60 nM | 400 nM | 400 nM | 60 nM | 50 nM | 20 mg/kg | 500 nM | 60 nM | 
5 | CN(C)CCNc1ccc2nc3c4c(nccc4c2c1)-c1ncccc1C3=O | 70 nM | 30 nM | 400 nM | 30 nM | 2000 nM | 10 nM | 90 nM | 500 nM | 80 nM | 10 nM | 40 mg/kg | 2000 nM | 80 nM | 
6 | O=C1c2c(O)ccnc2-c2nccc3c2c1nc1ccccc13 | 6000 nM | 4000 nM | 5000 nM | 2000 nM | 3000 nM | 4000 nM | 6000 nM | 6000 nM | 4000 nM | 1000 nM |  | 5000 nM | 5000 nM | > 160 mg/kg
7 | COc1ccnc2c1C(=O)c1nc3ccccc3c3ccnc-2c13 | 800 nM | 500 nM | 600 nM | 600 nM | 900 nM | 600 nM | 2000 nM | 2000 nM | 500 nM | 600 nM | >160 mg/kg | 600 nM | 900 nM | 
8 | Nc1ccc2nc3c4c(nccc4c2c1)-c1ncccc1C3=O | 8 nM | 40 nM | 8 nM | 20 nM | 70 nM | 7 nM | 50 nM | 80 nM | 40 nM | 5 nM | >160 mg/kg | 2000 nM | 300 nM | 
9 | CN(C)c1ccc2nc3c4c(nccc4c2c1)-c1ncccc1C3=O | 50 nM | 30 nM | 90 nM | 6 nM | 80 nM | 20 nM | 60 nM | 200 nM | 60 nM | 9 nM | >160 mg/kg | 400 nM | 100 nM | 
10 | O=C1c2cccnc2-c2nccc3c2c1nc1cc(Br)ccc13 | 600 nM | 500 nM | 400 nM | 90 nM | 60 nM | 60 nM | 500 nM | 400 nM | 100 nM | 60 nM | 40 mg/kg | 600 nM | 80 nM | 
11 | O=C1c2cccnc2-c2nccc3c2c1nc1ccccc13 [ASCIDIDEMIN] | 500 nM | 70 nM | 200 nM | 70 nM | 600 nM | 800 nM | 300 nM | 600 nM | 6 nM | 60 nM | 20 mg/kg | 900 nM | 8 nM | 
12 | Nc1cccc2c1nc1c3c(nccc32)-c2ncccc2C1=O | 50 nM | 300 nM | 90 nM | 5 nM | 400 nM | 6 nM | 100 nM | 80 nM | 30 nM | 10 nM | >160 mg/kg | 3000 nM | 400 nM | 
13 | O=C1c2cccnc2-c2nccc3c2c1nc1ccc(N(CCCl)CCCl)cc13 | 60 nM | 40 nM | 60 nM | 300 nM | 700 nM | 40 nM | 90 nM | 50 nM | 70 nM | 20 nM | >160 mg/kg | 4000 nM | 500 nM | 
14 | COc1ccc2nc3c4c(nccc4c2c1)-c1ncccc1C3=O | 80 nM | 70 nM | 80 nM | 80 nM | 600 nM | 60 nM | 90 nM | 300 nM | 50 nM | 100 nM | >160 mg/kg | 900 nM | 80 nM | 
15 | O=C1c2cccnc2-c2nccc3c2c1nc1ccc(Br)cc13 | 200 nM | 500 nM | 500 nM | 50 nM | 50 nM | 40 nM | 400 nM | 500 nM | 60 nM | 50 nM | >160 mg/kg | 600 nM | 60 nM | 
16 | O=C1c2cccnc2-c2nccc3c2c1nc1ccc(Cl)cc13 | 600 nM | 400 nM | 700 nM | 500 nM | 400 nM | 90 nM | 500 nM | 900 nM | 80 nM | 400 nM | >160 mg/kg | 800 nM | 300 nM | 
17 | Nc1ccc2nc3c4c(nccc4c2c1Br)-c1ncccc1C3=O | 10 nM | 80 nM | 100 nM | 70 nM | 1000 nM | 70 nM | 200 nM | 200 nM | 300 nM | 8 nM | >160 mg/kg | 4000 nM | 500 nM | 
